Screening data from PubChem.
MrgX1 allo act: human MrgX1 positive allosteric modulation, primary screen | actives 0.63% (n = 310,000) | MrgX1-HEK293, Fluo-4 calcium flux, FDSS; stronger effect = higher value | B-score at 10 µM;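 active = plate-corrected calcium response at least 3 library SD above typical, normal starting fluorescence, not activating the receptor alone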;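 note: compound read alongside a low EC10 to EC30 dose of BAM8-22 agonist; peak minus trough fluorescence over baseline measured at the second addition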
Target sequence (Q96LB2 whole entry, looked up): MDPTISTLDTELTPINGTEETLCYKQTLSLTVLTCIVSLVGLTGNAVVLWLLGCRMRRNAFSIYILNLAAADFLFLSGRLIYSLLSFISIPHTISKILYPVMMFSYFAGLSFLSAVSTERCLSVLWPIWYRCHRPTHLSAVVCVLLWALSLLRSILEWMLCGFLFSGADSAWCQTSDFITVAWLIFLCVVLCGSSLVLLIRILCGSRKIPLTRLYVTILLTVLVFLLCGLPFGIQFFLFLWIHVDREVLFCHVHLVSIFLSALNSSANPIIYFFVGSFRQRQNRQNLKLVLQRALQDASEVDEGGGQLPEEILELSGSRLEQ
KCC2 mod: KCC2 (human) Cl- transport modulation | KCC2 cells, thallium flux FluoZin-2 fluorescence | B-score of Tl+ flux slope (higher = more flux/activation; lower = inhibition) at 10 µM | actives 2.2% (n = 190,000) | AID 1456 | Q9H2X9;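 active = thallium flux slope and its plate-corrected score both differing from the plate sample mean at a set confidence after two filtering rounds, in either direction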;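 note: slope of fluorescence scaled to starting intensity during 10 to 20 s after thallium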
RGS4 act: potentiators or activators of RGS4. B-score at 10 µM. HEK293 M3R/inducible RGS4, carbachol calcium flux Fluo4; stronger effect = lower value. AID 463111. actives 0.92% (n = 310,000);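 active = B-score of the integrated calcium signal more than 4 SD below the library mean, with starting fluorescence not abnormally high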;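 note: negative B-score means reduced calcium response which marks RGS4 activation or potentiation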
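Reagent: ECmax carbachol challenge; Test system: M3R-expressing HEK293 line, RGS4 induced by doxycycline; Schedule: overnight RGS4 induction, 30 min dye load 37 °C, 20 min compound RT; Detection: calcium dye Fluo4 fluorescence; Read-out: Agonist-evoked peak-minus-minimum fluorescence over baseline, integrated ratio, B score.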
RGS4 inh: inhibitors of human RGS4. P49798. HEK293 M3R/RGS4 inducible, Fluo-4 calcium flux; stronger effect = higher value; triggered by carbachol at its EC20. B-score at 10 µM. actives 0.45% (n = 310,000). AID 463165;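 active = B-score, a plate-corrected calcium signal, over three deviations above library mean, with baseline fluorescence within five deviations of library mean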;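 note: RGS4 expression induced by doxycycline in cells with stable M3 receptor; B-score is computed from the integrated fluorescence ratio over baseline after carbachol; higher B-score means a larger calcium signal and so more RGS4 inhibition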
Target sequence (P49798 whole entry, looked up): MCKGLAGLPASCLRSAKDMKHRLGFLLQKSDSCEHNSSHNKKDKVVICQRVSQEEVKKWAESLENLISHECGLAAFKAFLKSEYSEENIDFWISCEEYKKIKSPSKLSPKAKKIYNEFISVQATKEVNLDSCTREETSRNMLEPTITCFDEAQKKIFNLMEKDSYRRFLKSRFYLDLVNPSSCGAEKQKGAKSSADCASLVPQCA
MrgX1 agonist: human MrgX1 receptor agonism, primary screen; AID 588627; MrgX1-HEK293 cells, Fluo-4 calcium fluorescence, agonist mode; stronger effect = higher value; actives 0.44% (n = 310,000); B-score at 10 µM; Q96LB2;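 active = calcium response B-score plate-corrected fluorescence ratio at least 3 library SD, with starting fluorescence B-score inside 5 SD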
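System: HEK293 cells stably expressing human MrgX1 receptor; Dosing: test compound in the initial addition of three; Schedule: overnight plating, then 30 min 37 °C plus 30 min room-temperature dye loading; Detection: kinetic calcium dye fluorescence, Fluo-4 NW; Controls: per-plate positive and negative controls for Z′ factor.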
MrgX1 antag: human MrgX1 receptor antagonism, primary screen; Q96LB2; MRGX1-HEK293 calcium flux, Fluo-4, BAM8-22 antagonism; stronger effect = lower value; B-score at 10 µM; actives 1.3% (n = 310,000); AID 588676;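 active = calcium-response B-score plate-corrected more than 3 library SD below zero, starting fluorescence within 5 deviations, no agonist response on first addition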;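 note: peak minus trough fluorescence over baseline after final BAM8-22 challenge near maximal dose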
* marks the source's active call; other numbers are inactive results. Sampled rows, rich in hits. Any-hit rate of the full collection: about 4.7%.

Results for O=C1c2ccccc2NC(c2cccc(Cl)c2)N1N=C1CCCCCC1 (centres undefined) ?
MrgX1 allo act: 8.65*; KCC2 mod: -0.459; RGS4 act: inactive; RGS4 inh: inactive; MrgX1 agonist: inactive; MrgX1 antag: inactive

How did O=C(CSc1ccc2ccccc2c1)N1CCN(c2ccc(O)cc2)CC1 do in these assays?
MrgX1 allo act: inactive; KCC2 mod: -1.05; RGS4 act: inactive; RGS4 inh: inactive; MrgX1 agonist: inactive; MrgX1 antag: inactive

Results for CCc1cc2ccc(C)cc2nc1SCC(=O)NNC(=O)c1ccco1 ?
MrgX1 allo act: inactive; KCC2 mod: 3.05*; RGS4 act: inactive; RGS4 inh: inactive; MrgX1 agonist: inactive; MrgX1 antag: inactive

What do the screens show for `CCC(C)Nc1nc2c(C)cccn2c(=O)c1C=Nc1ccc(OC)cc1` (centres undefined)?
MrgX1 allo act: inactive; RGS4 act: inactive; RGS4 inh: inactive; MrgX1 agonist: inactive; MrgX1 antag: inactive

What do the screens show for `CCOCCCn1c(=N)c(C(=O)NCc2ccc3c(c2)OCO3)cc2c(=O)n3cccc(C)c3nc21`?
MrgX1 allo act: inactive; KCC2 mod: -0.611; RGS4 act: -8.46*; RGS4 inh: inactive; MrgX1 agonist: inactive; MrgX1 antag: inactive

What do the screens show for `Cc1ccc(C)c(Cc2c(C)nc3c(C(=O)NCc4ccc5c(c4)OCO5)cnn3c2C)c1`?
MrgX1 allo act: inactive; KCC2 mod: 1.48; RGS4 act: inactive; RGS4 inh: inactive; MrgX1 agonist: inactive; MrgX1 antag: inactive

What do the screens show for `CCOC(=O)N1CCN(C(=O)NC23CC4CC(CC(C4)C2)C3)CC1`?
MrgX1 allo act: inactive; KCC2 mod: -3.41*; RGS4 act: inactive; RGS4 inh: inactive; MrgX1 agonist: inactive; MrgX1 antag: inactive

What do the screens show for `COc1ccc(-c2nnc(-c3ccc(N)cc3)o2)cc1`?
MrgX1 allo act: inactive; KCC2 mod: -0.0104; RGS4 act: inactive; RGS4 inh: inactive; MrgX1 agonist: inactive; MrgX1 antag: inactive

What do the screens show for `CCOc1cc(/C=C2\N=C(SC(C)C(N)=O)N(c3ccc(OC(F)F)cc3)C2=O)ccc1O` (centres undefined)?
MrgX1 allo act: 11.4*; RGS4 act: inactive; RGS4 inh: inactive; MrgX1 agonist: inactive; MrgX1 antag: inactive

How did CCCn1c(SC(C)C(=O)NCC2CCCO2)nc2sc(CC)cc2c1=O (centres undefined) do in these assays?
MrgX1 allo act: inactive; RGS4 act: inactive; RGS4 inh: inactive; MrgX1 agonist: inactive; MrgX1 antag: inactive

What do the screens show for `C[C@@H](N)C(=O)NC[C@H]1CC[C@H](C(=O)N[C@@H](Cc2ccccc2)C(=O)O)CC1`?
MrgX1 allo act: inactive; RGS4 act: inactive; RGS4 inh: inactive; MrgX1 agonist: inactive; MrgX1 antag: inactive

How did Cc1cc(C)c(C#N)c(OCC(=O)Nc2ccccc2)n1 do in these assays?
MrgX1 allo act: inactive; RGS4 act: inactive; RGS4 inh: inactive; MrgX1 agonist: inactive; MrgX1 antag: inactive

How did Cc1ccc(-n2c(SCC(=O)N3CCCC3)nc3c(c2=O)SCC3)cc1 do in these assays?
MrgX1 allo act: inactive; KCC2 mod: -0.965; RGS4 act: inactive; RGS4 inh: inactive; MrgX1 agonist: inactive; MrgX1 antag: -4.86*

What do the screens show for `Cc1ccc(C(=O)NC(=S)Nc2ccc3c(c2)OCCO3)c(C)c1`?
MrgX1 allo act: inactive; KCC2 mod: 13.1*; RGS4 act: inactive; RGS4 inh: inactive; MrgX1 agonist: inactive; MrgX1 antag: inactive

How did Cc1c(Cc2ccccc2)c(=O)oc2cc(OC(C)C(=O)NCC3CCC(C(=O)O)CC3)c(Cl)cc12 (centres undefined) do in these assays?
MrgX1 allo act: inactive; RGS4 act: inactive; RGS4 inh: inactive; MrgX1 agonist: inactive; MrgX1 antag: inactive

What do the screens show for `COCCNC(=S)N1CCN(c2nc(-c3ccccc3)cs2)CC1`?
MrgX1 allo act: inactive; RGS4 act: inactive; RGS4 inh: inactive; MrgX1 agonist: inactive; MrgX1 antag: inactive

How did O=c1c2nccnc2[nH]c(=S)n1Cc1ccccc1 do in these assays?
MrgX1 allo act: inactive; KCC2 mod: 0.935; RGS4 act: inactive; RGS4 inh: inactive; MrgX1 agonist: inactive; MrgX1 antag: inactive

Results for O=[N+]([O-])c1ccc(N/N=C2\CC3CC=CC23)cc1 (centres undefined) ?
MrgX1 allo act: 8.07*; KCC2 mod: -0.415; RGS4 act: inactive; RGS4 inh: inactive; MrgX1 agonist: inactive; MrgX1 antag: inactive

What do the screens show for `Cc1ccc(S(=O)(=O)NN2C(=O)/C(=C/c3ccc(F)cc3)SC2=S)cc1`?
MrgX1 allo act: inactive; RGS4 act: inactive; RGS4 inh: inactive; MrgX1 agonist: inactive; MrgX1 antag: inactive

How did CSc1ccc(CN2CCC(CO)(CCOc3ccccc3)CC2)cc1 do in these assays?
MrgX1 allo act: inactive; RGS4 act: -6.99*; RGS4 inh: inactive; MrgX1 agonist: inactive; MrgX1 antag: inactive

How did CC(C)(C)C(=O)NCCCc1nc2ccccc2n1CCCOc1ccc(Cl)cc1 do in these assays?
MrgX1 allo act: inactive; KCC2 mod: -1.73; RGS4 act: inactive; RGS4 inh: inactive; MrgX1 agonist: inactive; MrgX1 antag: -5.09*

How did COc1ccc(/C=C(\NC(=O)c2ccc(C)cc2)C(=O)Nc2ccc(C(=O)O)cc2)cc1 do in these assays?
MrgX1 allo act: inactive; RGS4 act: inactive; RGS4 inh: inactive; MrgX1 agonist: inactive; MrgX1 antag: inactive

How did CC1(OC(=O)c2ccco2)C(=O)C=C2C=C(C3CC3)OC=C2C1=O (centres undefined) do in these assays?
MrgX1 allo act: inactive; RGS4 act: inactive; RGS4 inh: inactive; MrgX1 agonist: inactive; MrgX1 antag: -4.99*

What do the screens show for `Cc1ccc(NC(=O)CO/N=C/c2ccc(N(C)C)cc2)cc1`?
MrgX1 allo act: inactive; KCC2 mod: -1.8; RGS4 act: inactive; RGS4 inh: inactive; MrgX1 agonist: inactive; MrgX1 antag: -4.76*

Results for Cc1csc(N/N=C/c2ccc(O)c([N+](=O)[O-])c2)n1 ?
MrgX1 allo act: inactive; KCC2 mod: 0.614; RGS4 act: inactive; RGS4 inh: inactive; MrgX1 agonist: inactive; MrgX1 antag: -6.01*

How did COc1ccc(Cl)cc1NC(=O)CCc1nnc2ccc(N3CCN(C)CC3)nn12 do in these assays?
MrgX1 allo act: inactive; RGS4 act: inactive; RGS4 inh: inactive; MrgX1 agonist: inactive; MrgX1 antag: inactive

What do the screens show for `COc1ccc(CCNC(=O)c2cc(C(=O)c3cc(C)ccc3O)cn(CCc3ccc(OC)cc3)c2=O)cc1`?
MrgX1 allo act: inactive; KCC2 mod: -0.261; RGS4 act: -8.73*; RGS4 inh: inactive; MrgX1 agonist: inactive; MrgX1 antag: inactive
